# Measured values collected from several papers.
# Lines come from different studies, so protocols differ.
# Organism: Candida albicans
# Read-out: microbial growth
SMILES,assay,test system,setting,endpoint,value
O=C(C=Cc1ccc(O)c(O)c1)OCCc1ccccc1,broth dilution,SC5314,,MIC,8 mg/L
CC(C)=CCCC(C)=CC1c2c(C)nn(-c3ccccc3)c2NN1C(=O)c1ccncc1 (centres unmarked),,MTCC183,,MIC,32 mg/L
CC(=O)Oc1ccc(-c2c(C(N)=O)c(N)n(N)c(=O)c2C#N)cc1,well diffusion,ATCC10231,500 µg/mL,inhibition zone,12 mm
OC(Cn1cncn1)(Cn1cncn1)c1ccc(F)cc1F,broth dilution,SC5314,48 h,MIC50,0.8 µM
OC(Cn1cncn1)(Cn1cncn1)c1ccc(F)cc1F,broth dilution,SC5314,,MIC,0.25 mg/L
N#Cc1c(-c2ccc(Cl)cc2Cl)c(C(N)=S)c(N)n(N)c1=O,well diffusion,ATCC10231,500 µg/mL,inhibition zone,13 mm
O=C(C=Cc1ccc(O)c(O)c1)Oc1ccccc1,broth dilution,SC5314,,MIC,32 mg/L
Cc1c(C(N)=O)c(N)n(N)c(=O)c1C#N,well diffusion,ATCC10231,500 µg/mL,inhibition zone,12 mm
COc1ccc(C2c3c(C)nn(-c4ccccc4)c3NN2C(=O)c2ccncc2)cc1 (centres unmarked),,MTCC183,,MIC,16 mg/L
Cc1c(C(N)=S)c(N)n(N)c(=O)c1C#N,well diffusion,ATCC10231,500 µg/mL,inhibition zone,19 mm
O=C(C=Cc1ccc(O)c(O)c1)OCc1ccccc1,broth dilution,SC5314,,MIC,64 mg/L
Cc1nn(-c2ccccc2)c2c1C(c1ccc(N(C)C)cc1)N(C(=O)c1ccncc1)N2 (centres unmarked),,MTCC183,,MIC,32 mg/L
Nc1ccccc1OC(=O)C=Cc1ccc(O)c(O)c1,broth dilution,SC5314,,MIC,8 mg/L
Cc1nn(-c2ccccc2)c2c1C(c1c[nH]c3ccccc13)N(C(=O)c1ccncc1)N2 (centres unmarked),,MTCC183,,MIC,32 mg/L
C[C@@H]1[C@H](O)[C@@H](C)/C=C/C=C/C=C/C=C/C=C/C=C/C=C/[C@H](O[C@@H]2O[C@H](C)[C@@H](O)[C@H](N)[C@@H]2O)C[C@@H]2O[C@](O)(C[C@@H](O)C[C@@H](O)[C@H](O)CC[C@@H](O)C[C@@H](O)CC(=O)O[C@H]1C)C[C@H](O)[C@H]2C(=O)O,broth dilution,ATCC60193,24 h,MIC,2 mg/L
Clc1ccccc1C(c1ccccc1)(c1ccccc1)n1ccnc1,,MTCC183,,MIC,0.5 mg/L
CN(C)c1ccc(-c2c(C(N)=O)c(N)n(N)c(=O)c2C#N)cc1,well diffusion,ATCC10231,500 µg/mL,inhibition zone,12 mm
